In ChEMBL document CHEMBL2311390, “Synthesis and preliminary evaluation of pharmacological properties of some piperazine derivatives of xanthone” (Bioorg Med Chem, 2013):

Tests used:
Rattus norvegicus [1] = test: Hypotensive activity in normotensive Wistar rat assessed as reduction of systolic blood pressure at 0.625 mg/kg, iv after 30 mins; format: functional, Artery
Method in brief: (§1)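 Male normotensive Wistar rats (170–350 g) anaesthetised with thiopental 75 mg/kg ip; right carotid artery cannulated with heparinised saline-filled polyethylene tubing for pressure recording. After a 5 min stabilisation, compound given into the caudal vein at 1 mL/kg. Systolic pressure is recorded at 0, 5, 10, 20, 30 and 60 min, and the data are reported as mean ± SEM of five to six animals, with one-way ANOVA.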

Rattus norvegicus [2] = test: Hypotensive activity in normotensive Wistar rat assessed as reduction of diastolic blood pressure at 1.25 mg/kg, iv after 10 mins; format: functional, Artery
Method in brief: (§2)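 Male normotensive Wistar rats were anaesthetised with thiopental 75 mg/kg ip. The right carotid artery was cannulated with heparinised saline for pressure recording. After 5 min of stabilisation, compound was injected into the tail vein at 1 mL/kg. Systolic and diastolic pressure were followed up to 60 min. Data are means ± SEM of 5–6 rats, analysed by one-way ANOVA.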

Rattus norvegicus [3] = test: Hypotensive activity in normotensive Wistar rat assessed as reduction of diastolic blood pressure at 1.25 mg/kg, iv after 5 mins; format: functional, Artery; method in brief: as §2
Rattus norvegicus [4] = test: Hypotensive activity in normotensive Wistar rat assessed as reduction of diastolic blood pressure at 0.625 mg/kg, iv after 5 mins; format: functional, Artery; method in brief: as §2
Rattus norvegicus [5] = test: Hypotensive activity in normotensive Wistar rat assessed as reduction of diastolic blood pressure at 1.25 mg/kg, iv after 20 mins; format: functional, Artery; method in brief: as §2
Rattus norvegicus [6] = test: Hypotensive activity in normotensive Wistar rat assessed as reduction of systolic blood pressure at 1.25 mg/kg, iv after 20 mins; format: functional, Artery; method in brief: as §1
Rattus norvegicus [7] = test: Hypotensive activity in normotensive Wistar rat assessed as reduction of diastolic blood pressure at 0.625 mg/kg, iv after 10 mins; format: functional, Artery; method in brief: as §2
Rattus norvegicus [8] = test: Hypotensive activity in normotensive Wistar rat assessed as reduction of diastolic blood pressure at 1.25 mg/kg, iv after 60 mins; format: functional, Artery; method in brief: as §2
Rattus norvegicus [9] = test: Hypotensive activity in normotensive Wistar rat assessed as reduction of systolic blood pressure at 0.625 mg/kg, iv after 20 mins; format: functional, Artery; method in brief: as §1
Rattus norvegicus [10] = test: Hypotensive activity in normotensive Wistar rat assessed as reduction of systolic blood pressure at 0.625 mg/kg, iv after 60 mins; format: functional, Artery; method in brief: as §1
Rattus norvegicus [11] = test: Hypotensive activity in normotensive Wistar rat assessed as reduction of systolic blood pressure at 1.25 mg/kg, iv after 5 mins; format: functional, Artery; method in brief: as §1
Rattus norvegicus [12] = test: Cardiotoxicity in Wistar rat assessed as PQ interval at 10 mg/kg, iv after 15 mins by ECG analysis; format: toxicity, organism-based; set-up: dose 10 mg/kg, route intravenous; conditions: in vivo, 0.25 h
Method in brief: (§3)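 Male normotensive Wistar rats, 170–350 g, six per group. Compound given iv at a constant volume of 1 mL/kg. ECG was recorded just before dosing and at 1, 5 and 15 min after. PQ, QRS and QT intervals and heart rate were read from the trace. Groups were compared by one-way ANOVA.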

Rattus norvegicus [13] = test: Cardiotoxicity in Wistar rat assessed as hear beats per min at 10 mg/kg, iv after 5 mins by ECG analysis; format: toxicity, organism-based; set-up: dose 10 mg/kg, route intravenous; conditions: in vivo; method in brief: as §3
Rattus norvegicus [14] = test: Cardiotoxicity in Wistar rat assessed as QRS interval at 10 mg/kg, iv after 10 mins by ECG analysis; format: toxicity, organism-based; set-up: dose 10 mg/kg, route intravenous; conditions: in vivo
Rattus norvegicus [15] = test: Cardiotoxicity in Wistar rat assessed as QT interval at 10 mg/kg, iv after 10 mins by ECG analysis; format: toxicity, organism-based; set-up: dose 10 mg/kg, route intravenous; conditions: in vivo
Rattus norvegicus [16] = test: Cardiotoxicity in Wistar rat assessed as QT interval at 10 mg/kg, iv after 15 mins by ECG analysis; format: toxicity, organism-based; set-up: dose 10 mg/kg, route intravenous; conditions: in vivo, 0.25 h; method in brief: as §3
Rattus norvegicus [17] = test: Cardiotoxicity in Wistar rat assessed as QT interval at 10 mg/kg, iv after 5 mins by ECG analysis; format: toxicity, organism-based; set-up: dose 10 mg/kg, route intravenous; conditions: in vivo; method in brief: as §3
Rattus norvegicus [18] = test: Cardiotoxicity in Wistar rat assessed as PQ interval at 10 mg/kg, iv after 5 mins by ECG analysis; format: toxicity, organism-based; set-up: dose 10 mg/kg, route intravenous; conditions: in vivo; method in brief: as §3
Rattus norvegicus [19] = test: Cardiotoxicity in Wistar rat assessed as PQ interval at 10 mg/kg, iv after 10 mins by ECG analysis; format: toxicity, organism-based; set-up: dose 10 mg/kg, route intravenous; conditions: in vivo
Rattus norvegicus [20] = test: Cardiotoxicity in Wistar rat assessed as QRS interval at 5 mg/kg, iv after 10 mins by ECG analysis; format: toxicity, organism-based; set-up: dose 5 mg/kg, route intravenous; conditions: in vivo
Rattus norvegicus [21] = test: Cardiotoxicity in Wistar rat assessed as QT interval at 5 mg/kg, iv after 10 mins by ECG analysis; format: toxicity, organism-based; set-up: dose 5 mg/kg, route intravenous; conditions: in vivo
Rattus norvegicus [22] = test: Cardiotoxicity in Wistar rat assessed as QRS interval at 5 mg/kg, iv after 5 mins by ECG analysis; format: toxicity, organism-based; set-up: dose 5 mg/kg, route intravenous; conditions: in vivo; method in brief: as §3
Rattus norvegicus [23] = test: Cardiotoxicity in Wistar rat assessed as hear beats per min at 5 mg/kg, iv after 5 mins by ECG analysis; format: toxicity, organism-based; set-up: dose 5 mg/kg, route intravenous; conditions: in vivo; method in brief: as §3
Rattus norvegicus [24] = test: Cardiotoxicity in Wistar rat assessed as PQ interval at 5 mg/kg, iv after 5 mins by ECG analysis; format: toxicity, organism-based; set-up: dose 5 mg/kg, route intravenous; conditions: in vivo; method in brief: as §3
Rattus norvegicus [25] = test: Cardiotoxicity in Wistar rat assessed as QT interval at 5 mg/kg, iv after 15 mins by ECG analysis; format: toxicity, organism-based; set-up: dose 5 mg/kg, route intravenous; conditions: in vivo, 0.25 h; method in brief: as §3
Rattus norvegicus [26] = test: Cardiotoxicity in Wistar rat assessed as hear beats per min at 5 mg/kg, iv after 15 mins by ECG analysis; format: toxicity, organism-based; set-up: dose 5 mg/kg, route intravenous; conditions: in vivo, 0.25 h; method in brief: as §3
Rattus norvegicus [27] = test: Cardiotoxicity in Wistar rat assessed as hear beats per min at 5 mg/kg, iv after 10 mins by ECG analysis; format: toxicity, organism-based; set-up: dose 5 mg/kg, route intravenous; conditions: in vivo
Rattus norvegicus [28] = test: Cardiotoxicity in Wistar rat assessed as QRS interval at 5 mg/kg, iv after 15 mins by ECG analysis; format: toxicity, organism-based; set-up: dose 5 mg/kg, route intravenous; conditions: in vivo, 0.25 h; method in brief: as §3

COc1ccccc1N1CCN(CC(COc2cccc3c(=O)c4ccccc4oc23)OC(C)=O)CC1.Cl (racemic)
Activity (Rattus norvegicus [1]): 120.6 mmHg
Activity (Rattus norvegicus [2]): 93.6 mmHg
Activity (Rattus norvegicus [3]): 92.8 mmHg
Activity (Rattus norvegicus [4]): 95.6 mmHg
Activity (Rattus norvegicus [5]): 92.2 mmHg
Activity (Rattus norvegicus [6]): 117 mmHg
Activity (Rattus norvegicus [7]): 96.4 mmHg
Activity (Rattus norvegicus [8]): 89.6 mmHg
Activity (Rattus norvegicus [9]): 122.2 mmHg
Activity (Rattus norvegicus [10]): 123.2 mmHg
Activity (Rattus norvegicus [11]): 119 mmHg

Cl.Cl.Cl.O=c1c2ccc(Cl)cc2oc2c(OCC(O)CN3CCN(CCOc4ccccc4)CC3)cccc12 (racemic)
Activity (Rattus norvegicus [12]): 32.81 ms
Activity (Rattus norvegicus [13]): 303.69 bpm
Activity (Rattus norvegicus [14]): 20.32 ms
Activity (Rattus norvegicus [2]): 101.2 mmHg
Activity (Rattus norvegicus [3]): 102.6 mmHg
Activity (Rattus norvegicus [5]): 97.4 mmHg
Activity (Rattus norvegicus [15]): 50.48 ms
Activity (Rattus norvegicus [16]): 53.2 ms
Activity (Rattus norvegicus [17]): 54.4 ms
Activity (Rattus norvegicus [18]): 33.12 ms
Activity (Rattus norvegicus [6]): 110.8 mmHg
Activity (Rattus norvegicus [8]): 103.6 mmHg
Activity (Rattus norvegicus [19]): 33.6 ms
Activity (Rattus norvegicus [11]): 117.2 mmHg

Cl.Cl.Cl.O=c1c2ccc(Cl)cc2oc2c(OCC(O)CN3CCN(C/C=C/c4ccccc4)CC3)cccc12 (racemic)
Activity (Rattus norvegicus [20]): 20.2 ms
Activity (Rattus norvegicus [21]): 74.7 ms
Activity (Rattus norvegicus [22]): 20.2 ms
Activity (Rattus norvegicus [23]): 317.3 bpm
Activity (Rattus norvegicus [24]): 45.7 ms
Activity (Rattus norvegicus [25]): 74.6 ms
Activity (Rattus norvegicus [26]): 329.3 bpm
Activity (Rattus norvegicus [27]): 324.3 bpm
Activity (Rattus norvegicus [28]): 20.3 ms
